From ChEMBL document CHEMBL1212905, “Schisanartane nortriterpenoids with diverse post-modifications from Schisandra propinqua” (J Nat Prod, 2010)
Structures can show the parent of a compound that is named as a salt.

Assays:
Assay type in all cases: functional, cell-based
[1] = tested on: HT-29; assay: Cytotoxicity against human HT-29 cells after 72 hrs by SRB assay; conditions: HT-29, 72 h
Summary of the method: (§1)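 Adherent cells plated 24 h before treatment and exposed continuously to compound at 100, 10, 1 and 0.1 µM for 72 h. Cells were then fixed and stained with sulforhodamine B, and IC50 was determined. Amrubicin hydrochloride served as the positive control.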

[2] = tested on: A549; assay: Cytotoxicity against human A549 cells after 72 hrs by SRB assay; conditions: A549, 72 h; summary of the method: as §1
[3] = tested on: K562; assay: Cytotoxicity against human K562 cells after 72 hrs by SRB assay; conditions: K562, 72 h

Row | SMILES | IC50 [1] [µM] | IC50 [2] [µM] | IC50 [3] [µM]
1 | CC(=O)[C@]1(N)Cc2c(O)c3c(c(O)c2[C@@H](O[C@H]2C[C@H](O)[C@H](O)CO2)C1)C(=O)c1ccccc1C3=O [AMRUBICIN HYDROCHLORIDE] | 4.57 | 0.94 | 1.2
2 | CC1=C[C@@H]2O[C@]34O[C@@]5(CC[C@]6(C)C(=O)[C@](C)(O)[C@]2(OC1=O)[C@H]36)C[C@]12OC(=O)C[C@H]1O[C@@](C)(CO)[C@@H]2CC[C@@]5(O)C4=O [SCHISANDILACTONE A] | > 100 | > 100 | > 100
3 | C[C@H]1C(=O)O[C@@H]2[C@H]1O[C@]1(C)[C@H]2[C@H]2[C@](C)(CC[C@]34C[C@]56OC(=O)C[C@H]5OC(C)(C)[C@@H]6C[C@H](O)[C@H]3C(=O)[C@@]2(O)O4)[C@@H]1O [SCHISANDILACTONE B] | > 100 | > 100 | > 100
4 | C[C@H]1C(=O)O[C@@H]2[C@H]1O[C@@]1(C)C(=O)[C@@]3(C)CC[C@]45C[C@]67OC(=O)C[C@H]6OC(C)(C)[C@@H]7C[C@H](O)[C@H]4C(=O)[C@@](O)(O5)[C@H]3[C@@]21O [SCHISANDILACTONE C] | > 100 | > 100 | > 100
5 | C[C@H]1C(=O)O[C@@H]2[C@H]1O[C@@]1(C)C(=O)[C@@]3(C)CC[C@]45C[C@]67OC(=O)C[C@H]6OC(C)(C)[C@@H]7C[C@@H](O)[C@H]4C(=O)[C@@](O)(O5)[C@H]3[C@@]21O [SCHISANDILACTONE D] | > 100 | > 100 | > 100
6 | CC1=C[C@@H]([C@@H]2[C@H]3[C@](C)(C(=O)C[C@]45C[C@]67OC(=O)C[C@H]6O[C@@](C)(CO)[C@@H]7CC[C@@H]4[C@@H](O)[C@@]3(O)O5)C(=O)[C@]2(C)O)OC1=O [SCHISANDILACTONE E] | > 100 | > 100 | > 100
7 | CC1=C[C@@H]([C@]2(O)[C@H]3[C@](C)(CC[C@]45C[C@]67OC(=O)C[C@H]6OC(C)(C)[C@@H]7C[C@@H](O)[C@H]4C(=O)[C@@]3(O)O5)C(=O)[C@]2(C)O)OC1=O [SCHISANDILACTONE F] | > 100 | > 100 | > 100
8 | C[C@@H]1C(=O)O[C@H]2[C@@H]1O[C@]13O[C@@]4(CC(=O)[C@]5(C)C(=O)[C@](C)(O)[C@H]2[C@@H]51)C[C@]12OC(=O)C[C@H]1O[C@@](C)(CO)[C@@H]2CC[C@H]4[C@H]3O [SCHISANDILACTONE G] | > 100 | > 100 | > 100
9 | C[C@@H]1C(=O)O[C@H]2[C@@H]1O[C@]13O[C@@]4(CC(=O)[C@]5(C)C(=O)[C@](C)(O)[C@@]2(O)[C@@H]51)C[C@]12OC(=O)C[C@H]1O[C@@](C)(CO)[C@@H]2CC[C@@H]4[C@H]3O [SCHISANDILACTONE H] | > 100 | > 100 | > 100
10 | C[C@@H]1C(=O)O[C@H]2[C@@H]1O[C@]13O[C@@]4(CC[C@]5(C)C(=O)[C@](C)(O)[C@H]2[C@H]15)C[C@]12OC(=O)C[C@H]1O[C@@](C)(CO)[C@@H]2CC[C@H]4C3=O [SCHISANDILACTONE I] | > 100 | > 100 | > 100
11 | C[C@@H]1C(=O)O[C@H]2[C@@H]1O[C@]13O[C@@]4(CC[C@]5(C)C(=O)[C@](C)(O)[C@@]2(O)[C@H]15)C[C@]12OC(=O)C[C@H]1O[C@@](C)(CO)[C@@H]2C[C@@H]1O[C@@]14C3=O [SCHISANDILACTONE J] | > 100 | > 100 | > 100
